Results pooled from the literature.
Compare with care: the assays were run in different laboratories.
TRIM24: Transcription intermediary factor 1-alpha (TRIM24, Homo sapiens, UniProt O15164)
PDE5A: cGMP-specific 3',5'-cyclic phosphodiesterase (PDE5A, Homo sapiens, UniProt O76074)
KDM1A: Lysine-specific histone demethylase 1A (KDM1A, Homo sapiens, UniProt O60341)

CC(=O)N[C@H](C(=O)N[C@H](C(=O)N[C@@H](Cc1ccccc1)C(=O)N[C@H](C(=O)N[C@@H](CO)C(=O)N[C@@H](Cc1c[nH]c2ccccc12)C(=O)N[C@@H](CCC(=O)O)C(=O)N[C@@H](CCC(=O)O)C(=O)N[C@@H](Cc1ccc(O)cc1)C(=O)N[C@@H](CC(C)C)C(=O)N[C@@H](CC(=O)O)C(=O)N[C@@H](Cc1c[nH]c2ccccc12)C(=O)N[C@H](C(N)=O)C(C)C)[C@@H](C)O)C(C)C)[C@@H](C)O — kon (Proprotein convertase subtilisin/kexin type 9 (PCSK9, Homo sapiens, UniProt Q8NBP7); binding, SPR): 260000 M⁻¹ s⁻¹
C[S+]([O-])c1ccc(-c2nc(-c3ccncc3)c(-c3ccc(F)cc3)[nH]2)cc1 (stereo not drawn) — ΔTm (TRIM24; thermal stability, DSF; 10 µM): 1.4 °C
Nc1ncnc2occ(-c3ccc(NC(=O)Nc4cc(C(F)(F)F)ccc4F)cc3)c12 — remaining signal (Cyclin-dependent kinase 15 (CDK15, Homo sapiens, UniProt Q96Q40); cell-free assay, inhibitor; 20 µM): 1.1%
Cc1cc2c(cc1N1C(=O)c3cccc4c(Cl)ccc(c34)C1=O)n(C)c(=O)n2C — ΔTm (SP140L (Homo sapiens, UniProt Q9H930); thermal stability, DSF; 10 µM): -1.4 °C
Cc1cnc(Nc2ccc(OCCN3CCCC3)cc2)nc1Nc1cccc(S(=O)(=O)NC(C)(C)C)c1 — ΔTm (Bromodomain-containing protein 3, BD2 (BRD3, Homo sapiens, UniProt Q15059); thermal stability, DSF; 10 µM): 3.4 °C
NS(=O)(=O)c1ccc(Nc2nc(-c3ccc(F)cc3)c3ccccc3n2)cc1 — remaining binding (Bromodomain-containing protein 3, BD1 (BRD3, Homo sapiens, UniProt Q15059); binding, competition with immobilised ligand; 1 µM): 1%
COC(=O)[C@@H]1Cc2c([nH]c3ccccc23)[C@H](c2ccc(OC)c(OC)c2)N1C(=O)CCl — inhibition (PDE5A; enzyme activity, inhibitor, FP; 50 µM): 48%
O=C(O)c1ccc(CN2CCC(CN[C@@H]3C[C@H]3c3ccccc3)CC2)cc1 — kinact (KDM1A; enzyme activity, inhibitor): 0.013 s⁻¹
Oc1ccc(-c2nc(-c3ccncc3)c(-c3ccc(F)cc3)[nH]2)cc1 — ΔTm (TRIM24; thermal stability, DSF; 10 µM): -0.23 °C
CN1CCN(C(=O)[C@H](CCCN[C@@H]2C[C@H]2c2ccc(F)cc2)NC(=O)c2ccc(-n3ccnn3)cc2)CC1 — kinact (KDM1A; enzyme activity, inhibitor): 0.018 s⁻¹
CC(C)(C)N1C(=O)[C@H]2Cc3c([nH]c4ccccc34)[C@H](c3cccnc3)N2C1=O — inhibition (PDE5A; enzyme activity, inhibitor, FP; 50 µM): 89%
COc1cc2c(NC3CCN(C(C)C)CC3)nc(C3CCCCC3)nc2cc1OCCCN1CCCC1 — ΔTm (Histone-lysine N-methyltransferase EHMT1 (EHMT1, Homo sapiens, UniProt Q9H9B1); thermal stability, DSF; 100 µM): 8 °C
